PAX8 inh HTS – lowers PAX8-driven luciferase in RMG-I cells; RMG-I TPO-luciferase reporter, SteadyGlo, 24 h; inhibition, % at 12.6 µM; 360,000 compounds, 1.2% hits; AID 652154;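 active = mean replicate inhibition at least 60% with every replicate also reaching 60%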;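 also: luciferase light reporting Pax8 driven TPO promoter activity; plate controls were median of neutral control wells for no effect and mitoxantrone controls for full effect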
FN deposition inh – fibronectin deposition inhibition; AH1F fibroblasts, Alexa488-fibronectin deposition fluorescence, overnight; inhibition, % at 12.6 µM; 350,000 compounds, 0.086% hits; AID 743247;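 active = mean inhibition across replicates of 30% or more, regardless of how many single replicates reach that level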;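 also: positive control wells lacked labelled fibronectin entirely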
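Material – AH1F fibroblast monolayer, labelled fibronectin deposition · Reagent – labelled fibronectin 24 nM · Timing – 1 h adhesion, overnight exposure · Measured by – fluorescence at 485 nm excitation, 525 nm emission · Read-out – inhibition of fibronectin deposition signal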
EWS-Fli block – blocks EWS/Fli oncoprotein-driven transcription | A673 NR0B1-luciferase reporter, viability-normalised | inhibition, % at 12.6 µM | 350,000 compounds, 0.67% hits | AID 651661;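 active = mean inhibition of at least 50% after viability correction, with every replicate also passing that limit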;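 also: firefly luciferase signal divided by Alamar Blue viability fluorescence both relative to DMSO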
PGC1a acetyl inh – PGC1a acetylation modulation, inhibitor mode; AID 651687; inhibition, % at 15.6 µM; U2OS PGC1a acetylation, AlphaScreen anti-acetyl-lysine; with virally co-expressed GCN5 acetyltransferase; 350,000 compounds, 0.17% hits;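 active = every replicate shows inhibition of at least 40%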;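 also: 0% = neutral control wells and 100% = positive control wells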
FGF22 binding – shifts melting point of recombinant human FGF22 | activity (Tm shift, normalised), % at 9.99 µM | Q9HCT0 | AID 651658 | recombinant FGF22 thermal shift, SYPRO orange fluorescence; percent of sucrose octasulfate shift, DMSO zero | 340,000 compounds, 1.5% hits;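 active = mean Tm shift, scaled 0 neutral to 100 positive control, at about 1.3% or above, every replicate too, limit read from the data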
Target sequence (Q9HCT0 whole entry, looked up): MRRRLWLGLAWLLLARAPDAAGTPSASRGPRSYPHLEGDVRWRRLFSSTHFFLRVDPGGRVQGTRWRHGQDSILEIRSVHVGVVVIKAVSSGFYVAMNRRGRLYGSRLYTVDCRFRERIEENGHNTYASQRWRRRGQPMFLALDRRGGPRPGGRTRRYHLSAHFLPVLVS
HIV Env fusion – inhibitors of HIV Env-mediated cell fusion | AID 651610 | HeLa-JRFL Env/CEM21 cell fusion, luciferase | 360,000 compounds, 1.1% hits | inhibition, % at 12.3 µM;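 active = mean replicate inhibition score of at least 50 and every replicate individually at or above 50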;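 also: 0% = plate neutral controls and 100% = maraviroc near 300 nM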
The depositor's hits bear a star; x = not tested or not shown; [ ] = another dose, or the depositor's remark. The list is not random: actives were taken first. Their share in the collection is about 3.1%.

SMILES	PAX8 inh HTS	FN deposition inh	EWS-Fli block	PGC1a acetyl inh	FGF22 binding	HIV Env fusion
Cc1ccc(S(=O)(=O)Nc2ccc3c(c2)CC(=O)N([C@@H](C)CO)C[C@H](C)[C@H](CN(C)Cc2ccc(-c4ccccc4)cc2)O3)cc1	x	6	5	0	0	15[16.7 µM]
Cc1ccc(S(=O)(=O)N(C)C[C@@H]2Oc3ccc(NC(=O)Cn4cnnn4)cc3CC(=O)N([C@@H](C)CO)C[C@H]2C)cc1	-29	x	-15	-6	0	18[16.7 µM]
O=C(C[C@H]1CC[C@H]2[C@@H](COC[C@@H](O)CN2C(=O)Nc2cccc(Cl)c2)O1)NCC1CCCCC1	-25	0	-13	-2	0	x
CC(C)COP(=O)(c1ccc(N(C)C)cc1)C(O)c1ccc(Br)cc1 (stereo unspecified)	-4	-5	5	x	0	56*
COc1cc(C2c3cc4c(cc3OC(NNC(N)=O)C2C)OCO4)cc(OC)c1OC (stereo unspecified)	75*	-15	54*	-16	0	15
C/C=C/c1ccc([C@@H]2[C@@H](CN(C)C(=O)C3CC3)N(C(=O)C3CC3)[C@H]2CO)cc1	1	-5	5	-7	0	x
CCNC(=O)N1CCN(c2ccc(N3CCN(Cc4ccccc4)[C@H](C)C3)c(C)c2)[C@@H](C)C1	14	6	4	x	40*	7
COc1ccc(NC(=O)N(C)C[C@@H]2Oc3ccc(NS(=O)(=O)c4cn(C)cn4)cc3C(=O)N([C@H](C)CO)C[C@@H]2C)cc1	x	x	-10	-1	0	x
C[C@@H]1CCCCO[C@@H](CN(C)Cc2ccc(C(F)(F)F)cc2)[C@H](C)CN([C@H](C)CO)C(=O)c2cc(NS(=O)(=O)c3ccccc3)ccc2O1	92*	-5	13	-5	x	22[16.7 µM]
O=C(NCC1CCCO1)c1ccc(NC(=O)c2ccc(Br)cc2)cc1 (stereo unspecified)	-2	14	3	10	0	-12
C/C=C/c1ccc(OCCOCCNCc2ccccc2)c(OC)c1	-4	-2	10	x	0	89*
COC(=O)C1SCC2C(=O)N(Cc3ccccc3)CC(=O)N21 (stereo unspecified)	-11	-6	-1	-3	43*	6
CCNC(=O)C[C@@H]1CC[C@@H]2[C@@H](COc3ccc(NC(=O)Nc4ccc(Cl)cc4)cc3C(=O)N2C)O1	1	1	-42	-2	0	12[16.7 µM]
C/C(=C\c1ccccc1)CN1CCN(Cc2ccc(C)o2)C(CCO)C1 (stereo unspecified)	24	7	5	x	44*	3
COc1ccc(/C=C/CN2CCN(CC(C)C)C(CCO)C2)cc1 (stereo unspecified)	-24	-2	-19	x	44*	8
CC=Cc1ccc2n(c1=O)C[C@H]1[C@H](CO)[C@@H](C(=O)N[C@H](C)c3ccccc3)N(C(=O)c3ccccn3)[C@@H]21 (mixture of isomers)	-1	6	-3	x	0	x
CN1CCC(=NNC(=O)c2cn(-c3ccccc3)nc2-c2ccccc2)CC1	9	-2	-7	x	43*	2
Cn1c(=O)[nH]c(=O)c2c1nc(Br)n2Cc1cccc(Br)c1	73*	-1	56*	-48	0	-93
O=C(C[C@H]1C[C@@H]2c3cc(NS(=O)(=O)c4ccc(F)cc4)ccc3O[C@@H]2[C@@H](CO)O1)NCc1ccccc1	20	-5	4	2	0	10[16.7 µM]
CC12CCC(=O)C=C1CCC1C2CCC2(C)C1CC1C3C(=O)N(Cc4ccccc4)C(=O)C3CC(=O)C12 (stereo unspecified)	10	8	2	-2	0	61*
C[C@@H]1CN([C@H](C)CO)C(=O)c2cc(NS(=O)(=O)c3ccccc3)ccc2O[C@@H](C)CCCCO[C@@H]1CN(C)CC1CC1	-9	x	x	8	0	21[16.7 µM]
CN(C[C@H]1N[C@@H](CO)[C@@H]1c1ccc(C2=CCCC2)cc1)C(=O)c1ccccn1	72*	3	27	2	0	x
CC(=O)c1c(C)[nH]c(C(=O)CSc2nnc(C3CCCCC3)n2N)c1C	11	-8	x	-14	x	64*
COc1ccc(-c2cc(C(F)F)n3ncc(C(=O)Nc4c(C)n(C)n(-c5ccccc5)c4=O)c3n2)cc1	-5	6	-2	1	0	13
CCCOc1ccc(C(CC(=O)O)NC(=O)c2sc3ccccc3c2Cl)cc1 (stereo unspecified)	-4	-7	7	0	43*	-15
SMILES	PAX8 inh HTS	FN deposition inh	EWS-Fli block	PGC1a acetyl inh	FGF22 binding	HIV Env fusion
COc1ccc(S(=O)(=O)N2CCN(Cc3c[nH]c4ccccc34)CC2)cc1	x	x	x	-4	x	x
O=C(O)CCCCCCCCCCP(=O)(c1ccccc1)c1ccccc1	7	1	9	5	0	-13
O=C1c2ccccc2OC2(C=Cc3ccccc3O2)N1Cc1ccccc1 (stereo unspecified)	x	x	x	-12	x	x
C[C@H](CO)N1C[C@H](C)[C@@H](CN(C)C(=O)Nc2cccc3ccccc23)Oc2ccc(NS(C)(=O)=O)cc2C1=O	2	x	x	-2	0	4[16.7 µM]
Cc1cc(C)nc(/N=C(\N)Nc2ccc3c(c2)OCCO3)n1	-5	-6	x	x	x	-8
CC(C)CCNC(=O)COc1cccc2c1OC(C)(C)C2	7	x	5	-2	43*	35
Cc1cnc(N)nc1-c1ccccc1	-2	-20	-10	5	43*	x
C[C@@H]1CN([C@@H](C)CO)C(=O)c2cccc(NC(=O)Nc3ccc(F)cc3)c2O[C@@H]1CN(C)S(=O)(=O)c1ccccc1	x	x	21	0	0	25[16.7 µM]
C[C@@H]1CN([C@H](C)CO)C(=O)c2cccc(NC(=O)Nc3ccccc3)c2O[C@@H]1CN(C)Cc1ccc(C(=O)Nc2ccccc2N)cc1	46	x	46	-1	0	-28[16.7 µM]
COCCn1c(=S)[nH]c2cc(C(=O)N3CCN(Cc4ccc5c(c4)OCO5)CC3)ccc2c1=O	56	0	x	x	x	86*
COc1cccc(-c2nnc(SC(C(=O)c3c[nH]c4ccccc34)c3ccccc3)n2C)c1 (stereo unspecified)	6	1	2	x	43*	-11
c1cc(-c2nnc3sc(C4CCCCC4)nn23)ccn1	x	0	x	24	x	63*
O=C(/C=C/c1ccccn1)c1cc(Cl)cc(Cl)c1O	63*	0	1	-50	41	-15
C/C=C/c1ccc2c(c1)O[C@@H](CN(C)CC1CCOCC1)[C@H](C)CN([C@H](C)CO)S2(=O)=O	-2	x	-14	-23	x	13[16.7 µM]
CCCNC(=O)N1[C@@H](C#N)[C@@H](c2ccc(C#Cc3ccc(F)cc3)cc2)[C@@H]1CO	27	7	11	-14	0	6[16.7 µM]
O=C1CN(C(=O)c2ccc(Br)o2)C(c2ccccc2)c2cc(Cl)ccc2N1 (stereo unspecified)	33	-3	16	-18	0	58*

Bioassay records deposited in PubChem BioAssay by Broad Institute.
